We go through one compound from ChEMBL document CHEMBL1123747, “N-methyl derivatives of the 5-HT2 agonist 1-(4-bromo-2,5-dimethoxyphenyl)-2-aminopropane” (J Med Chem, 1987).

Calls of active or inactive are those of the source. No cut-off for these calls is given here.

In experiment [1] the target is T1, Serotonin 2 (5-HT2) receptor (Rattus norvegicus, UniProt P30994+P08909+P14842). Description: Affinity towards [3H]- DOB -labeled 5-hydroxytryptamine 2 receptor sites in rat cortical homogenates.
Experiment [2] deals with T1, Serotonin 2 (5-HT2) receptor. Put plainly: Affinity towards [3H]- ketanserin-labeled 5-hydroxytryptamine 2 receptor sites in rat cortical homogenates. An outline of the steps:
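Label was 0.4 nM [3H]ketanserin, with 11 competitor concentrations run in triplicate and nonspecific binding defined by 1 μM cinanserin. Bound ligand was filtered onto glass fibre and counted by scintillation. IC50 came from nonlinear regression; Ki = IC50/(1+[D]/KD).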

For experiment [3], the species on record is Rattus norvegicus. Put plainly: The compound was tested for effective dose ( ED 50) against stimulus generation with rats trained to discriminate (R) (-)-DOB from saline. It counts as functional. An outline of the steps:
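Male Sprague-Dawley rats (n = 6) on a two-lever operant task for sweetened milk, VI 15-s schedule. Trained to discriminate 0.2 mg/kg ip training drug from 1.0 mL/kg 0.9% saline, 15 min pre-session. Test doses were given ip in random order to groups of 3–6, with 15-min pretreatment and a 2.5-min extinction session. ED50 was calculated from dose-response data.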

Experiment [4] is filed under the species Rattus norvegicus. Description: The number of responses made on the (R)(-)-DOB appropriate level, generation studies was calculated at dose 2.0 mg / kg. It counts as functional. An outline of the steps: (§1)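 Male Sprague-Dawley rats (n = 6) were trained on a two-lever operant task for sweetened-milk reward to discriminate 0.2 mg/kg (R)-(-)-DOB-HCl ip from 1.0 mL/kg 0.9% saline, with a VI 15-s schedule and 15-min sessions. Test doses were given ip 15 min before a 2.5-min extinction session, in random order, to groups of 3-6 rats. Read-out was % drug-lever responses; fewer than five total responses counted as disrupted.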

The species entered for experiment [5] is Rattus norvegicus. Description: The number of responses made on the (R)(-)-DOB appropriate level, generation studies was calculated at dose 4.0 mg / kg. The experiment is classed as functional. An outline of the steps: as §1
For experiment [6], the species on record is Rattus norvegicus. Put plainly: The number of responses made on the (R)(-)-DOB appropriate level, generation studies was calculated at dose 7.5 mg / kg. It counts as functional. An outline of the steps:
as §1

The species named for experiment [7] is Rattus norvegicus. Description: The number of responses made on the (R)(-)-DOB appropriate level, generation studies was calculated at dose 7.8 mg / kg. The experiment is classed as functional. In short, it runs like this:
as §1

Experiment [8] is filed under the species Rattus norvegicus. Put plainly: The number of responses made on the (R)(-)-DOB appropriate level, generation studies was calculated at dose 8.5 mg / kg; NR means not responding. The experiment is classed as functional, organism-based. Also on record: dose 8.5 mg / kg. In short, it runs like this: as §1
For experiment [9], the species on record is Rattus norvegicus. Put plainly: The number of animals responding per number of animals receiving the drug(4/6) in the stimulus-generation studies was calculated at dose 4.0 mg / kg. The experiment is classed as functional. In short, it runs like this: as §1
In experiment [10] the test system is Rattus norvegicus. Put plainly: The number of animals responding per number of animals receiving the drug in the stimulus-generation studies was calculated at dose 2.2 mg/kg. The experiment is classed as functional. In short, it runs like this:
(§2)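 Male Sprague-Dawley rats were trained to discriminate 0.2 mg/kg ip training drug from saline (two levers, VI 15-s, milk reward). Test doses were given ip 15 min pre-session in random order to groups of 3–6. In the 2.5-min extinction session, rats making fewer than five total responses were counted as disrupted. N is animals responding over animals dosed.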

The species entered for experiment [11] is Rattus norvegicus. Description: The number of responses made on the (R)(-)-DOB appropriate level as a percent of total responses made during the 2.5 min extinction session in the stimulus-generation studies was calculated at dose 2.2 mg / kg. It counts as functional. In short, it runs like this:
as §1

Experiment [12] is filed under the species Rattus norvegicus. Description: The number of responses made on the (R)(-)-DOB appropriate level as a percent of total responses made during the 2.5 min extinction session in the stimulus-generation studies was calculated at dose 6.0 mg / kg. It counts as functional. In short, it runs like this: as §1
The species named for experiment [13] is Rattus norvegicus. Description: The number of animals responding per number of animals receiving the drug(3/5) in the stimulus-generation studies was calculated at dose 7.5 mg / kg. It counts as functional. An outline of the steps:
as §2

For experiment [14], the species on record is Rattus norvegicus. Description: The number of animals responding per number of animals receiving the drug(3/5) in the stimulus-generation studies was calculated at dose 7.8 mg / kg. It counts as functional. An outline of the steps:
as §2

The species entered for experiment [15] is Rattus norvegicus. Description: The number of animals responding per number of animals receiving the drug(3/5) in the stimulus-generation studies was calculated at dose 6.0 mg / kg. The experiment is classed as functional. In short, it runs like this: as §2
Experiment [16] is filed under the species Rattus norvegicus. Put plainly: The number of animals responding per number of animals receiving the drug(3/4) in the stimulus-generation studies was calculated at dose 0.3 mg / kg. The experiment is classed as functional.
For experiment [17], the species on record is Rattus norvegicus. Description: The mean responses per minute during the 2.5 min extinction session in the stimulus-generation studies was calculated at dose 2.0 mg / kg. The experiment is classed as functional. An outline of the steps:
(§3)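 Rats were trained on a two-lever drug-versus-saline discrimination (0.2 mg/kg ip training dose, VI 15-s, food reward). Challenge doses were given ip 15 min before a 2.5-min extinction test, in random order, to groups of 3–6 rats, with at least three training sessions between tests. Response rate is responses per minute over the extinction session.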

The species named for experiment [18] is Rattus norvegicus. Put plainly: The mean responses per minute during the 2.5 min extinction session in the stimulus-generation studies was calculated at dose 2.2 mg / kg. The experiment is classed as functional. An outline of the steps: as §3
Experiment [19] is filed under the species Rattus norvegicus. Put plainly: The mean responses per minute during the 2.5 min extinction session in the stimulus-generation studies was calculated at dose 4.0 mg / kg. The experiment is classed as functional. In short, it runs like this:
as §3

The species named for experiment [20] is Rattus norvegicus. Put plainly: The mean responses per minute during the 2.5 min extinction session in the stimulus-generation studies was calculated at dose 6.0 mg / kg. The experiment is classed as functional. An outline of the steps:
as §3

The species named for experiment [21] is Rattus norvegicus. Description: The mean responses per minute during the 2.5 min extinction session in the stimulus-generation studies was calculated at dose 7.5 mg / kg. It counts as functional. An outline of the steps:
as §3

For experiment [22], the species on record is Rattus norvegicus. Description: The mean responses per minute during the 2.5 min extinction session in the stimulus-generation studies was calculated at dose 7.8 mg / kg. It counts as functional. An outline of the steps: as §3
For experiment [23], the species on record is Rattus norvegicus. Put plainly: The number of animals responding per number of animals receiving the drug(1/4) in the stimulus-generation studies was calculated at dose 8.5 mg / kg. It counts as functional. In short, it runs like this: as §2

Broadly, the Ki is the equilibrium dissociation constant of an inhibitor or competing ligand from its target. A lower Ki goes with a stronger hold on the target. For orientation: ED50 means the midpoint of the dose-response relation. Consider `COc1cc(CC(C)N(C)C)c(OC)cc1Br` (stereo not drawn), for which the Ki amounted to 94 nM in experiment [1] and 380 nM in experiment [2]. In the experiment listed under Rattus norvegicus [3], this compound yielded an ED50 of 5.36 mg/kg. For the same compound, the Responding in the experiment listed under Rattus norvegicus [4] was 23%; in the experiment filed under Rattus norvegicus [5] it was 29%; in the experiment listed under Rattus norvegicus [6], 64%; in the experiment listed under Rattus norvegicus [7] it was 86%; in the experiment listed under Rattus norvegicus [11], 6%; in the experiment listed under Rattus norvegicus [12], 38%. Besides, the Responding entry in the experiment filed under Rattus norvegicus [8] was “inactive”. Also, the “No. of animals responding/animals receiving drug” value was 4 in the experiment listed under Rattus norvegicus [9]; 5 in the experiment on Rattus norvegicus [10]; 3 in the experiment listed under Rattus norvegicus [13]; 3 in the experiment filed under Rattus norvegicus [14]; 3 in the experiment filed under Rattus norvegicus [15]; 3 in the experiment filed under Rattus norvegicus [16]. Moreover, the “No. of animals responding/animals receiving drug” value in the experiment filed under Rattus norvegicus [23] is 1. For the same compound, the Response rate in the experiment listed under Rattus norvegicus [17] was 14.6; in the experiment filed under Rattus norvegicus [18], 14.8; in the experiment listed under Rattus norvegicus [19], 10.1; in the experiment listed under Rattus norvegicus [20], 8.1; in the experiment listed under Rattus norvegicus [21] it was 6.8; in the experiment filed under Rattus norvegicus [22], 4.5.
